Assay [1] can be described thus: Inhibition of bovine NADH-ubiquinone oxidoreductase. Further details: species or system Bos taurus. Put shortly: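 Bovine heart electron transport particles (inverted inner mitochondrial membrane vesicles, 40 µg protein) preincubated with compound 5 min at 25 °C in 50 mM phosphate pH 7.4, 250 mM sucrose. NADH added (28 µM final); activity followed as A340 loss over 3 min. IC50 from three experiments.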

The next assay concerns MCF7. The assay is described as follows: Cytotoxicity against human MCF7 cells after 72 hrs. The format is functional, cell-based. The conditions noted are these: MCF7, 72 h. The method, boiled down: (§1)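 Test compound added to cultured cells, 72 h incubation, then viability read by MTT (3-(4,5-dimethylthiazol-2-yl)-2,5-diphenyltetrazolium bromide) reduction. IC50 derived from eight replicates per assay.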

The nature of assay [2]: Cytotoxicity against mouse Hepa1clc7 cells after 72 hrs. Format: functional, cell-based. Put shortly: as §1

Molecules are shown by their SMILES.

As usually defined, the IC50 is the concentration needed to halve the response being measured. Low values mean greater potency, high ones weaker potency. Take `COc1cc(/C=C/c2ccc(O)cc2)cc2c1C=CC(C)(C)O2`: the IC50 was 5.3 µM in assay [1], greater than 30 µM with MCF7 and 8.5 µM in assay [2].

Consider `COc1cc(/C=C/c2ccc3c(c2)OC(C)(C)C=C3)cc(OC)c1OC`, for which the IC50 in assay [1] was found to be 4.9 µM; with MCF7, 24 µM; in assay [2] it was 7 µM.

Consider `COc1ccc([C@@H]2CC(=O)c3c(O)c(CC=C(C)C)c4c(c3O2)C=CC(C)(C)O4)cc1O`, for which the IC50 was found to be 2 µM in assay [1], 6.9 µM in the assay on MCF7 and 3.9 µM in assay [2].

Turning to `COc1ccc([C@@H]2CC(=O)c3c(O)c(CC=C(C)C)c4c(c3O2)C=CC(C)(C)O4)cc1OC`, the IC50 in assay [1] stood at 2.1 µM; in the assay on MCF7, 6.6 µM; in assay [2], 8.5 µM.

On to `COc1ccc([C@@H]2CC(=O)c3cc(CC=C(C)C)c4c(c3O2)C=CC(C)(C)O4)cc1OC`, for which the IC50 was found to be 2.6 µM in assay [1], 5.7 µM with MCF7 and 5.1 µM in assay [2].

As for `Oc1ccc(/C=C/c2cc(O)cc(O)c2)cc1` [RESVERATROL], the IC50 in assay [1] is 26 µM; with MCF7, greater than 30 µM; in assay [2] it was 11 µM.

For `COc1cc(OC)c(-c2coc3c4c(ccc3c2=O)OC(C)(C)[C@@H](O)[C@H]4O)cc1OC` (relative stereo), the half-inhibitory concentration (IC50) (in assay [1]; with MCF7; in assay [2]) was greater than 30 µM in each case.

Consider `COc1cc([C@@H]2CC(=O)c3c(O)c(CC=C(C)C)c4c(c3O2)C=CC(C)(C)O4)ccc1O`, for which the 50% inhibitory concentration (IC50) in assay [1] was determined as 0.68 µM; in the assay on MCF7, 3 µM; in assay [2], 3.5 µM.

Turning to `COc1cc(/C=C/C(=O)c2ccc3c(c2O)C=CC(C)(C)O3)ccc1O`, the figures for the IC50 (in assay [1]; in the assay on MCF7; in assay [2]) were 4.8 µM, 10 µM and 5.9 µM, respectively.

For `COc1cc(/C=C/c2cc(OC)c3c(c2)OC(C)(C)C=C3)ccc1O`, the IC50 in assay [1] is 8.1 µM; in the assay with MCF7, greater than 30 µM; in assay [2], 13 µM.

Regarding `O=c1c(-c2ccc(O)cc2)coc2cc(O)cc(O)c12` [GENISTEIN], the IC50 in assay [1] was 35 µM; with MCF7, greater than 30 µM; in assay [2] it was 11 µM.

As for `CC1(C)C=Cc2c(ccc(C(=O)/C=C/c3ccc(O)cc3)c2O)O1`, the IC50 in assay [1] is 4.9 µM; with MCF7 it was 27 µM; in assay [2], 10 µM.

(Values after ChEMBL document CHEMBL1158008, “New bioactive flavonoids and stilbenes in cubé resin insecticide” (J Nat Prod, 1999).)
